Assay results from different studies.
Compare with care: the assays were run in different laboratories.
Target: Serine/threonine-protein kinase LATS1 (LATS1, Homo sapiens, UniProt O95835)
Sequence (O95835 1-1130, as in one of the studies): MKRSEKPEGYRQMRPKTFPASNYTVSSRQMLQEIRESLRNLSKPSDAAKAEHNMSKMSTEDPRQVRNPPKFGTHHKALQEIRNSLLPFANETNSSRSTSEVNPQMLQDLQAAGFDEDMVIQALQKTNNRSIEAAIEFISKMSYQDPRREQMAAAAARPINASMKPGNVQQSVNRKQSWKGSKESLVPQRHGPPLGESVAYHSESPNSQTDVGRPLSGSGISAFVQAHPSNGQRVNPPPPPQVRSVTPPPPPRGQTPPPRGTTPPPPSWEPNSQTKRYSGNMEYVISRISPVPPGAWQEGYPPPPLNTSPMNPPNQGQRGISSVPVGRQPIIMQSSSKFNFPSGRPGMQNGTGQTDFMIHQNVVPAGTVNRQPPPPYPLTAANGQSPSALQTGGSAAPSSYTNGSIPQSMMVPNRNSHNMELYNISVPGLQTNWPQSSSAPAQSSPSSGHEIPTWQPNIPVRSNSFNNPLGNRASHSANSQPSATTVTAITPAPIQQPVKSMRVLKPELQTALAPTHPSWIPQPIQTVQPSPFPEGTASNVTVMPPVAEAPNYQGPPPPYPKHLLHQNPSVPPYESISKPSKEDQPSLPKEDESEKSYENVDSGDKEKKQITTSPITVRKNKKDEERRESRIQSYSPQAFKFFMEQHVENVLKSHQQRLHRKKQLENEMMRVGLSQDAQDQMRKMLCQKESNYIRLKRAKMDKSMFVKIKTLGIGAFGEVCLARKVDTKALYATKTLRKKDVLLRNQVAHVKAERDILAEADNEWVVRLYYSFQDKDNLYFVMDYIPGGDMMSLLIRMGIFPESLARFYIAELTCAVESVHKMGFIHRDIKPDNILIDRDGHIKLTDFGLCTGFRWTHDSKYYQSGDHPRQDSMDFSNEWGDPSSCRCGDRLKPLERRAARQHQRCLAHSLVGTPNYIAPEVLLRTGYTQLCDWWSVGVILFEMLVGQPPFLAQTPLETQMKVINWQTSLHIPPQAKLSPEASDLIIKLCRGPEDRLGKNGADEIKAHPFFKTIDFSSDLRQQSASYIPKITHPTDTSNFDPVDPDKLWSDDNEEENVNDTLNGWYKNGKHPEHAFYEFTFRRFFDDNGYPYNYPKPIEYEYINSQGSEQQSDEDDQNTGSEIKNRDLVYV

O=C(O)c1cc(-c2ccc(C3CCNCC3)cc2)c2ccc(-c3ccc(C(F)(F)F)cc3)cc2c1 — remaining binding (cell-free assay, competition with immobilised ligand; 1 µM): 88%
C[C@@H]1CCN(c2nccc(-c3cnn4ncccc34)n2)C1 — remaining binding (binding; 1 µM): 100%
COc1cnc(Nc2cccc(S(N)(=O)=O)c2)nc1N1CCN(c2ccccc2)C(=O)C1 — remaining binding (binding, competition with immobilised ligand; 1 µM): 90%
CCN1CCN(Cc2ccc(C(=O)Nc3ccc(C)c(Oc4ccc5c(c4)CC(=O)N5)c3)cc2C(F)(F)F)CC1 — remaining binding (binding, competition with immobilised ligand; 1 µM): 94%
C=CC(=O)N1CCC(C(=O)NCC(=O)N2CCN(c3nc(-c4cnc(N)nc4C(F)F)nc(N4CCOCC4)n3)CC2)CC1 — remaining binding (binding, competition with immobilised ligand; 1 µM): 100%
Cc1cnc(Nc2ccc(C(=O)N3CCC(N4CCCC4)CC3)cc2)nc1-c1cc2ccccc2s1 — remaining binding (binding, competition with immobilised ligand; 1 µM): 89%
CN(C)c1ncc(F)c(-c2cnn3ncccc23)n1 — remaining binding (binding; 1 µM): 100%
COc1cc(-c2cn(C3CCc4c(F)cccc4N(CC(F)(F)F)C3=O)nn2)ccc1-n1cnc(C)c1 (centres unmarked) — remaining binding (cell-free assay, competition with immobilised ligand; 1 µM): 93%
C[C@@H](c1ccc(-n2cnc3c(N)ncnc32)cc1)N1CCc2nn(C)c(Cc3ccccc3)c2C1=O — remaining binding (binding, competition with immobilised ligand; 0.1 µM): 100%
CN(c1nccc(-c2cnn3ncccc23)n1)C1CC1 — remaining binding (binding; 1 µM): 82%
O=C(NCCCC1CCCCC1)c1ccc(CNC(=O)c2cnn(-c3ccccc3)c2C(F)(F)F)cc1 — remaining binding (cell-free assay, competition with immobilised ligand; 0.1 µM): 100%
CN(C)c1nccc(-c2cnn3ncccc23)n1 — remaining binding (binding; 1 µM): 100%
O=C(c1ccc(Nc2nccc(-c3cc4ccccc4s3)n2)cc1)N1CCC(N2CCCC2)CC1 — remaining binding (binding, competition with immobilised ligand; 1 µM): 93%
O=C(Nc1ccc(Oc2ccc(F)cc2)cc1)N1CCc2ncccc2[C@H]1c1ccc(F)cc1 — remaining binding (cell-free assay, competition with immobilised ligand; 1 µM): 86%
N[C@@H]1CCN(c2nccc(-c3cnn4ncccc34)n2)C1 — remaining binding (binding; 1 µM): 100%
O=C(NCCCN1CCOCC1)c1ccc(Nc2ncc(Cl)c(-c3ccc(Cl)s3)n2)cc1 — remaining binding (binding, competition with immobilised ligand; 1 µM): 42%
O=C(O)[C@@H]1[C@@H](Cn2nnc3ccccc3c2=O)CC[C@H]1C(=O)c1ccc(OCCC2CCOCC2)cc1 — remaining binding (cell-free assay, competition with immobilised ligand; 1 µM): 90%
O=C(NCC1CCOCC1)c1n[nH]cc1NC(=O)c1c(F)cccc1F — remaining binding (binding, competition with immobilised ligand; 1 µM): 100%
COc1ccnn2ncc(-c3ccnc(N(C)C)n3)c12 — remaining binding (binding; 1 µM): 100%
N#Cc1ccc(Nc2ccc3[nH]c(=O)[nH]c3c2)c(Cl)c1 — remaining binding (cell-free assay, competition with immobilised ligand; 1 µM): 76%
